# Reference: paper PMC2932703 (Molecular cancer therapeutics, 2010)
# Read-outs that look alike come from different tables or passages of the source.
# Experiments:
# NTR1 mRNA [1] = assay: Northern blot of NTR1 mRNA expression in CRC cell lines; assay type: cell-based, human
# phospho-ERK1/2 = assay: Western blot of phospho-ERK1/2; assay type: cell-based, human; settings: SW480 and HCT116 cells; 18 h; NaBT 2.5 mM, apicidin 1 µM, Emodin 20 µM
# Procedure, shortened: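 HCT116 and SW480 cells were exposed 18 h to test compounds or DMSO vehicle. Whole-cell protein was extracted, run on bis-Tris gels and transferred to PVDF. Blots were probed overnight in TBST with phospho-ERK1/2 and total ERK1/2 antibodies, then HRP secondary for 1 h, and detected by ECL. pERK1/2 signal was quantified densitometrically relative to total ERK1/2.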
# NTR1 mRNA [2] = settings: breast cancer cells; cited from earlier work
# NTR1 promoter = assay: NTR1 promoter-luciferase reporter assay; assay type: cell-based, human
# c-myc mRNA = assay: Northern blot of c-myc expression; assay type: cell-based, human
# Procedure, shortened: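 HCT116 cells in McCoy's 5A with 10% FBS were serum-starved 24 h, pretreated with 2.5 mM test compound for 6 h, then given 100 nM NT or PBS vehicle for a further 0.5, 1 and 2 h. Total RNA (35 µg) was run on 1.2% agarose/formaldehyde gels and blotted to nylon. Blots were hybridised 8–12 h at 65°C with a 32P-UTP cRNA c-myc probe, read by autoradiography and reprobed for GAPDH.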
# COX-2 mRNA = assay: Northern blot of NT-induced COX-2 expression; assay type: cell-based, human; settings: HT29 cells; NaBT 2.5 mM pretreatment 6 h, then 100 nM NT
# CCK-A receptor mRNA = assay: RNase protection assay, CCK-A receptor mRNA; assay type: cell-based, human; settings: NaBT treatment; data not shown
# [3] = system: gastrin-releasing peptide receptor mRNA; assay: RNase protection assay, gastrin-releasing peptide receptor mRNA; assay type: cell-based, human; settings: NaBT treatment; data not shown
# [4] = system: cholecystokinin-B receptor mRNA; assay: RNase protection assay, CCK; assay type: cell-based, human; settings: HT29 and SW480 cells; 2.5 mM NaBT, 20 h
# NTR1 protein = assay: Western blot of NTR1 protein expression; assay type: cell-based, human; settings: SW480 and HT29 cells; 2.5 mM, 18 h
# Procedure, shortened: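 Cells were treated with 2.5 mM test compound or PBS vehicle for 18 h, then lysed in cell lysis buffer. Equal protein was run on bis-Tris gels and transferred to PVDF. Blots were incubated overnight in TBST with anti-human NTR1 antibody, then HRP secondary for 1 h, and detected by ECL. Blots were stripped and reprobed for β-actin; NTR1 bands were quantified densitometrically relative to β-actin.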
# PTEN mRNA = assay: Northern blot reprobed for PTEN expression; assay type: cell-based, human; settings: HT29 cells; blot stripped and reprobed
# IL-8 mRNA = assay: RNase protection assay of IL-8 expression; assay type: cell-based, human; settings: HCT116 cells; NaBT alone
# ERK = settings: human hepatocellular carcinoma cells; cited from earlier work
# [5] = HT29 cells, treatment for 4h, confirmed using SW620 cells
# [6] = all NTR1-positive cell lines tested: HT29, HCT116, SW480, SW620, KM20, HDACi
compound,measurement,setting,value
C[S+]([O-])c1ccc(-c2nc(-c3ccncc3)c(-c3ccc(F)cc3)[nH]2)cc1 (centres unmarked) [SB-203580],NTR1 mRNA expression,NTR1 mRNA [1],did not affect NTR1 expression
CCC(=O)CCCCC[C@@H]1NC(=O)[C@H]2CCCCN2C(=O)[C@H]([C@@H](C)CC)NC(=O)[C@H](Cc2cn(OC)c3ccccc23)NC1=O [apicidin],NTR1 mRNA expression,NTR1 mRNA [1]; [5],significantly decreased NTR1 mRNA expression
same,NTR1 mRNA expression,NTR1 mRNA [1]; [6],suppressed NTR1
same,phospho-ERK1/2 levels,phospho-ERK1/2,significantly decreased phospho-ERK1/2 levels
[Cl-].[Li+] [LiCl],NTR1 mRNA,NTR1 mRNA [2],increased
N#CC(=C(/N)Sc1ccccc1N)/C(C#N)=C(/N)Sc1ccccc1N [Uo126],decrease in NTR1 promoter activity,"NTR1 promoter; SW480 cells, 5 µM, 16 h",approximately 70%
same,NTR1 mRNA expression,NTR1 mRNA [1],suppressed NTR1 mRNA expression in a time- and dose-dependent fashion
Neurotensin [NT],c-myc expression,"c-myc mRNA; 100 nM NT, 0.5 h, 1 h and 2 h, serum-starved cells",increased c-myc expression in time-dependent fashion
Cc1cc(O)c2c(c1)C(=O)c1cc(O)cc(O)c1C2=O [emodin],phospho-ERK1/2 levels,phospho-ERK1/2,did not affect ERK1/2 levels
"CC(/C=C/C(=O)NO)=C\[C@@H](C)C(=O)c1ccc(N(C)C)cc1 [TSA, Trichostatin A]",NTR1 mRNA expression,NTR1 mRNA [1]; [5],significantly decreased NTR1 mRNA expression
same,NTR1 mRNA expression,NTR1 mRNA [1]; [6],suppressed NTR1
Cn1cc(C2=C(c3ccc(Cl)cc3Cl)C(=O)NC2=O)c2ccccc21 [SB-216763],NTR1 mRNA expression,"NTR1 mRNA [1]; HT29 and SW480 cells, GSK-3β inhibitor over a time course",significantly upregulated NTR1 mRNA expression
same,NTR1 mRNA suppression resulting from NaBT treatment,"NTR1 mRNA [1]; HT29 cells, pre-treated 30 min, then combination with NaBT for 6 h",partially attenuated
"CCCC(=O)[O-].[Na+] [NaBT, Sodium butyrate]",basal c-myc expression,c-myc mRNA; HCT116 cells,decreased basal c-myc expression
same,NT-stimulated c-myc induction,"c-myc mRNA; NaBT 2.5 mM pretreatment 6 h, then 100 nM NT",prevented NT-stimulated c-myc induction
same,NT-induced COX-2 expression,COX-2 mRNA,blocked
same,NTR1 promoter activity,"NTR1 promoter; SW480 and HCT116 cells, 2.5 mM NaBT, 20 h",dramatically decreased NTR1 promoter activity
same,CCK-A receptor mRNA expression,CCK-A receptor mRNA,did not affect mRNA expression
same,NTR1 expression (mRNA),"NTR1 mRNA [1]; SW480, HCT116 (Fig.1B), SW620, KM20 (data not shown), NaBT",inhibited NTR1 expression
same,gastrin-releasing peptide receptor mRNA expression,[3],did not affect mRNA expression
same,phospho-ERK1/2 levels,phospho-ERK1/2,significantly decreased phospho-ERK1/2 levels
same,cholecystokinin-B receptor mRNA expression,[4],did not affect mRNA expression
same,NTR1 protein expression,NTR1 protein,decreased NTR1 protein expression
same,PTEN expression,PTEN mRNA,increased PTEN expression
same,IL-8 expression,IL-8 mRNA,slightly increased IL-8 expression
COc1cccc(-c2cc(=O)c3ccccc3o2)c1N [PD98059],NTR1 mRNA expression,"NTR1 mRNA [1]; HCT116 and SW480 cells (also SW620, KM20 data not shown), 16 h, Uo126 0.5-5 µM, PD98059 20 µM, SB-203580 10 µM",identical to those using Uo126
Nc1ccccc1NC(=O)c1ccc(CNC(=O)OCc2cccnc2)cc1 [entinostat],NTR1 mRNA expression,NTR1 mRNA [1]; [6],suppressed NTR1
CCCC(CCC)C(=O)O [valproic acid],NTR1 mRNA expression,NTR1 mRNA [1]; [6],suppressed NTR1
same,activation of ERK,ERK,decreased activation of ERK
